Test results as given in article PMC7064934 (Environmental Toxicology and Chemistry, 2019).

Assays:
[1] = octanol/water partition coefficient at pH 7, 20 °C; ref University of Hertfordshire 2018; cited from earlier work
Folsomia candida = assay: Collembolan reproduction test; format: in vivo; settings: F. candida; for Times more toxic to survival than its commercial formulation: pure compound vs formulation (LC50)
In short: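 LUFA 2.2 soil spiked with aqueous pure compound or commercial formulation to 50% WHC; nominal control and 0.04–10.0 mg a.s./kg dry soil. Ten 10–12-d-old synchronized juveniles per 30 g soil, 5 replicates, weekly yeast and water top-up. Held 28 d at 20 ± 2 °C, 75% RH. Animals counted by flotation and image analysis. Log-logistic LC50/EC50 fitted on nominal concentrations.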

earthworm = settings: survival; ref National Registration Authority for Agricultural and Veterinary Chemicals (2001); cited from earlier work
[2] = format: physicochemical; settings: E. andrei test soil, nominal 10 thiamethoxam, t=56 days
In short: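 Soil (5 g) sampled from replicate jar 4 on days 0, 28 and/or 56 and stored at –20 °C. Extracted by QuEChERS and analysed by reverse-phase LC–MS/MS at an external lab; detection limit 0.01 mg a.s./kg dry soil. Soils were also screened for the parent's conversion product. DT50 derived as ln(2)/k from first-order decay without lag.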

Eisenia andrei = assay: Earthworm reproduction test; format: in vivo
In short: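 Clitellate 2-mo synchronized worms acclimatized 24 h in clean soil, washed and weighed. Ten per ~600 g spiked LUFA 2.2 soil (nominal 0.04–10.0 mg a.s./kg dry soil, pure or formulation), 4 replicates, horse manure as food, 20 ± 2 °C, 75% RH. Survival and weight change read on day 28. Juveniles extracted on day 56 in a 60 °C water bath. Log-logistic LC50/EC50 fitted on nominal concentrations.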

E. fetida = settings: cited from earlier work

Compound: CN/C(=N\[N+](=O)[O-])NCc1cnc(Cl)s1 [Clothianidin, clothianidin]
- Log K OW [1]: 0.95
- Times more toxic than thiacloprid (Folsomia candida; LC50 comparison): approximately 100

Compound: CN1COCN(Cc2cnc(Cl)s2)/C1=N\[N+](=O)[O-] [Thiamethoxam, thiamethoxam]
- Log K OW [1]: –0.13
- LC50, acute toxicity tests (14 d) (earthworm): > 1000 mg a.s./kg dry soil
- Concentration of clothianidin measured (conversion product of thiamethoxam) [2]: 0.09 mg a.s./kg dry soil
- Toxicity to E. andrei at the concentrations tested (in words) (Eisenia andrei; highest concentration tested 10 mg a.s./kg dry soil, survival and reproduction): no toxicity

Compound: N#C/N=C1\SCCN1Cc1ccc(Cl)nc1 [Thiacloprid, thiacloprid]
- Times more toxic to reproduction than to survival (Folsomia candida): approximately 3
- LC50 (E. fetida; ref Feng et al. (2015)): 8.43 mg/kg

Compound: C/C(=N\C#N)N(C)Cc1ccc(Cl)nc1 [Acetamiprid, acetamiprid]
- Log K OW [1]: 0.8
- Times more toxic to the survival of the earthworms compared with thiacloprid (Eisenia andrei; E. andrei, LC50 comparison): 10
- Times more toxic to survival than its commercial formulation (Folsomia candida): 3
- Times more toxic to survival than its commercial formulation (Folsomia candida; listed as acetamiprid): 4
- EC50s (E. fetida; ref Wang et al. (2012), Ge et al. (2018), Wang et al. (2015)): approximately 0.30 mg a.s/kg dry soil

Compound: O=[N+]([O-])NC1=NCCN1Cc1ccc(Cl)nc1 [Imidacloprid, imidacloprid]
- Times more toxic to reproduction than its commercial formulation (Folsomia candida; pure compound vs formulation (EC50)): 4
